Drawing on ChEMBL document CHEMBL1130127, “Synthesis, photophysical properties, in vivo photosensitizing efficacy, and human serum albumin binding properties of some novel bacteriochlorins” (J Med Chem, 1997), this text covers Response and Binding constant for 2 molecules.

Series [1] has as its system Mus musculus. As to the kind of experiment: The compound was tested in vivo for photosensitizing efficacy in DBA/2 Mice at (1-5 days) 3 hours post injection at 5.0 mg/kg concentration; No response. More on the design: dose 5 mg/kg. It counts as functional, organism-based. The procedure, abridged: (§1)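 Female DBA/2 HA-DD mice, 5-7 weeks old. A 1 mm SMT-F tumor piece from a donor was trocar-implanted subcutaneously in the axilla. At about 5 mm tumor diameter, sensitizer in 1% Tween 80/water was given iv; dose was based on extinction coefficient. At 3 or 24 h after injection, restrained mice had the tumor lit with 135 J/cm2 laser light at the in vivo long-wavelength maximum. Tumor response was followed to day 30; six mice/group.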

Series [2] concerns Mus musculus. As to the kind of experiment: The compound was tested in vivo for photosensitizing efficacy in DBA/2 Mice transplanted with SMT/F tumors and the activity is expressed as % response (11-15 days) 3 hours post injection at 5.0 mg/kg concentration; No response. Format: functional, organism-based. Further details: dose 5 mg/kg. The procedure, abridged:
as §1

The subject of series [3] is Mus musculus. The series is described as follows: The compound was tested in vivo for photosensitizing efficacy in DBA/2 Mice transplanted with SMT/F tumors and the activity is expressed as % response (16-20 days) 3 hours post injection at 5.0 mg/kg concentration; No response. Format: functional, organism-based. Further details: dose 5 mg/kg. The procedure, abridged:
as §1

Series [4] deals with Mus musculus. As to the kind of experiment: The compound was tested in vivo for photosensitizing efficacy in DBA/2 Mice transplanted with SMT/F tumors and the activity is expressed as % response (21-25 days) 3 hours post injection at 5.0 mg/kg concentration; No response. Format: functional, organism-based. Further details: dose 5 mg/kg. The procedure, abridged:
as §1

For series [5], the system named is Mus musculus. The series is described as follows: The compound was tested in vivo for photosensitizing efficacy in DBA/2 Mice transplanted with SMT/F tumors and the activity is expressed as % response (26-30 days) 3 hours post injection at 5.0 mg/kg concentration; No response. Format: functional, organism-based. Further details: dose 5 mg/kg. A digest of the protocol: as §1

In series [6] the test system is Mus musculus. As to the kind of experiment: The compound was tested in vivo for photosensitizing efficacy in DBA/2 Mice transplanted with SMT/F tumors and the activity is expressed as % response (6-10 days) 3 hours post injection at 5.0 mg/kg concentration; No response. It counts as functional, organism-based. Further details: dose 5 mg/kg. A digest of the protocol: as §1

Series [7] addresses T1, Albumin (Homo sapiens, UniProt P02768). As to the kind of experiment: Binding affinity against Human serum albumin(Site I). The procedure, abridged: (§2)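 Fluorometric titration: HSA and sensitizer fixed at 1 × 10^-6 mol/L. Site probe varied 4 × 10^-7 to 2 × 10^-6 mol/L: DNSA for site I, read at 472 nm; DP for site II, read at 476 nm; excitation 340 nm. Incubated 4 °C, pH 7.0, 4 h, dark. Bound probe taken from standard curves of free probe (water) and HSA-bound probe (2.5 × 10^-5 mol/L HSA).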

Series [8] has as its system Mus musculus. The series is described as follows: The compound was tested in vivo for photosensitizing efficacy in DBA/2 Mice transplanted with SMT/F tumors and the activity is expressed as % response at (21-25 days) 3 hours post injection at 2.5 mg/kg concentration. Format: functional. The procedure, abridged:
as §1

Series [9] relates to Mus musculus. The series is described as follows: The compound was tested in vivo for photosensitizing efficacy in DBA/2 Mice transplanted with SMT/F tumors and the activity is expressed as % response at (1-5 days) 24 hours post injection at 5.0 mg/kg concentration; No response. Format: functional, organism-based. Further details: dose 5 mg/kg. The procedure, abridged: as §1

The test system of series [10] is Mus musculus. As to the kind of experiment: The compound was tested in vivo for photosensitizing efficacy in DBA/2 Mice transplanted with SMT/F tumors and the activity is expressed as % response at (1-5 days) 3 hours post injection at 1 mg/kg concentration. Format: functional. A digest of the protocol: as §1
Series [11] concerns Mus musculus. As to the kind of experiment: The compound was tested in vivo for photosensitizing efficacy in DBA/2 Mice transplanted with SMT/F tumors and the activity is expressed as % response at (1-5 days) 3 hours post injection at 2.5 mg/kg concentration. It counts as functional. A digest of the protocol: as §1
Series [12] concerns Mus musculus. As to the kind of experiment: The compound was tested in vivo for photosensitizing efficacy in DBA/2 Mice transplanted with SMT/F tumors and the activity is expressed as % response at (11-15 days) 24 hours post injection at 5 mg/kg concentration; No response. More on the design: dose 5 mg/kg. It counts as functional, organism-based. The procedure, abridged: as §1

For series [13], the system named is Mus musculus. The series is described as follows: The compound was tested in vivo for photosensitizing efficacy in DBA/2 Mice transplanted with SMT/F tumors and the activity is expressed as % response at (11-15 days) 3 hours post injection at 1 mg/kg concentration. Format: functional. The procedure, abridged: as §1
Series [14] deals with Mus musculus. The series is described as follows: The compound was tested in vivo for photosensitizing efficacy in DBA/2 Mice transplanted with SMT/F tumors and the activity is expressed as % response at (11-15 days) 3 hours post injection at 2.5 mg/kg concentration. It counts as functional. The procedure, abridged:
as §1

For series [15], the system named is Mus musculus. As to the kind of experiment: The compound was tested in vivo for photosensitizing efficacy in DBA/2 Mice transplanted with SMT/F tumors and the activity is expressed as % response at (16-20 days) 24 hours post injection at 5 mg/kg concentration; No response. It counts as functional, organism-based. Further details: dose 5 mg/kg. A digest of the protocol: as §1

Series [16] relates to Mus musculus. As to the kind of experiment: The compound was tested in vivo for photosensitizing efficacy in DBA/2 Mice transplanted with SMT/F tumors and the activity is expressed as % response at (16-20 days) 3 hours post injection at 1 mg/kg concentration. Format: functional. A digest of the protocol: as §1
The test system of series [17] is Mus musculus. The series is described as follows: The compound was tested in vivo for photosensitizing efficacy in DBA/2 Mice transplanted with SMT/F tumors and the activity is expressed as % response at (16-20 days) 3 hours post injection at 2.5 mg/kg concentration. It counts as functional. A digest of the protocol: as §1
The test system of series [18] is Mus musculus. The series is described as follows: The compound was tested in vivo for photosensitizing efficacy in DBA/2 Mice transplanted with SMT/F tumors and the activity is expressed as % response at (26-30 days) 24 hours post injection at 5 mg/kg concentration; No response. Format: functional, organism-based. More on the design: dose 5 mg/kg.
The test system of series [19] is Mus musculus. The series is described as follows: The compound was tested in vivo for photosensitizing efficacy in DBA/2 Mice transplanted with SMT/F tumors and the activity is expressed as % response at (26-30 days) 3 hours post injection at 1 mg/kg concentration. Format: functional.
The test system of series [20] is Mus musculus. As to the kind of experiment: The compound was tested in vivo for photosensitizing efficacy in DBA/2 Mice transplanted with SMT/F tumors and the activity is expressed as % response at (26-30 days) 3 hours post injection at 2.5 mg/kg concentration. It counts as functional.
In series [21] the test system is Mus musculus. As to the kind of experiment: The compound was tested in vivo for photosensitizing efficacy in DBA/2 Mice transplanted with SMT/F tumors and the activity is expressed as % response at (6-10 days) 24 hours post injection at 5 mg/kg concentration; No response. Format: functional, organism-based. More on the design: dose 5 mg/kg.
Series [22] relates to Mus musculus. As to the kind of experiment: The compound was tested in vivo for photosensitizing efficacy in DBA/2 Mice transplanted with SMT/F tumors and the activity is expressed as % response at (6-10 days) 3 hours post injection at 1 mg/kg concentration. It counts as functional.
Series [23] relates to Mus musculus. As to the kind of experiment: The compound was tested in vivo for photosensitizing efficacy in DBA/2 Mice transplanted with SMT/F tumors and the activity is expressed as % response at (6-10 days) 3 hours post injection at 2.5 mg/kg concentration. It counts as functional. A digest of the protocol:
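SMT-F tumor piece (1 mm) from donor implanted subcutaneously by trocar into axilla of 5–7-week-old female DBA/2 HA-DD mice; treated at ~5 mm diameter. Sensitizer dissolved in 1% Tween 80/water, given iv; 3 h later restrained mouse's tumor illuminated with 135 J/cm2 laser light at in vivo long-wavelength absorption maximum. Tumor response scored over 30 days; six mice/group.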

For series [24], the system named is Mus musculus. As to the kind of experiment: The compound was tested in vivo for photosensitizing efficacy in DBA/2 Mice transplanted with SMT/F tumors and the activity is expressed as % response at (21-25 days) 24 hours post injection at 5 mg/kg concentration; No response. Further details: dose 5 mg/kg. Format: functional, organism-based. A digest of the protocol:
as §1

The test system of series [25] is Mus musculus. The series is described as follows: The compound was tested in vivo for photosensitizing efficacy in DBA/2 Mice transplanted with SMT/F tumors and the activity is expressed as % response at (21-25 days) 3 hours post injection at 1 mg/kg concentration. It counts as functional. A digest of the protocol:
as §1

Series [26] concerns the target T1, Albumin. As to the kind of experiment: Binding affinity against Human serum albumin(Site II). A digest of the protocol:
as §2

The source made the active and inactive calls. No cut-off for these calls is given here.

T1 sequence (P02768 whole entry): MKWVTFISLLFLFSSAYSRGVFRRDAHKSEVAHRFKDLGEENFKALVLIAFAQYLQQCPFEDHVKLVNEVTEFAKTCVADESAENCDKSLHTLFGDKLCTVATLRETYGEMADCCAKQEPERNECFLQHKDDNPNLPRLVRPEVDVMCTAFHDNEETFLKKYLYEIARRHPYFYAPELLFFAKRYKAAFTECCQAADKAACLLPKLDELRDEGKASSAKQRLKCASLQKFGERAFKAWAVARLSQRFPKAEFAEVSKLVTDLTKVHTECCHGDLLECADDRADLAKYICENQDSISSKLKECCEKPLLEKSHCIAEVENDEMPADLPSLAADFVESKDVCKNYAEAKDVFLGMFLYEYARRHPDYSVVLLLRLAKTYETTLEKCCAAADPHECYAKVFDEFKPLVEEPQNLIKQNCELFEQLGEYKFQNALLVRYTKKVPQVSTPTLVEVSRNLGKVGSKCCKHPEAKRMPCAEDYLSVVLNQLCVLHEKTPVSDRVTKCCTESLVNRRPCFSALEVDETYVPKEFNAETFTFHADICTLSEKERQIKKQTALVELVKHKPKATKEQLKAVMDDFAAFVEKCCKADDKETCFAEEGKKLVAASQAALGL

On to `CCc1c(C)c2[nH]c1cc1[nH]c(cc3nc4c(c5nc(c2C=O)[C@@H](C)[C@@H]5CCC(=O)OC)CCC4=C3C)C(O)(CC)C1(C)O` (some centres not stated), for which the Response entry with Mus musculus [1], with Mus musculus [2], in the series on Mus musculus [3], in the series with Mus musculus [4], in the series on Mus musculus [5] and with Mus musculus [6] was “inactive” throughout. For the same molecule, at Albumin [7], the Binding constant was 500000 l M-1.
Turning to `CCc1c(C)c2[nH]c1cc1[nH]c(cc3nc4c(c5nc(c2C=O)[C@@H](C)[C@@H]5CCC(=O)NC(CC(=O)OC(C)(C)C)C(=O)OC(C)(C)C)CCC4=C3C)C(=O)C1(C)CC` (some centres not stated), the Response in the series with Mus musculus [8] is 60%; in the series on Mus musculus [10] it was 100%; in the series on Mus musculus [11], 100%; in the series on Mus musculus [13], 60%; in the series on Mus musculus [14], 60%; in the series on Mus musculus [16], 60%. Further, the Response came to 60% in the series with Mus musculus [17]; 50% in the series on Mus musculus [19]; 60% with Mus musculus [20]; 80% in the series on Mus musculus [22]; 100% in the series with Mus musculus [23]; 50% in the series on Mus musculus [25]. The Response result in the series with Mus musculus [9], in the series on Mus musculus [12], in the series with Mus musculus [15], in the series with Mus musculus [18], with Mus musculus [21] and in the series on Mus musculus [24] was “inactive” each time. The Binding constant on Albumin [7] and on Albumin [26] was 500000 l M-1 throughout.
